Measurements taken from ChEMBL document CHEMBL4402597, “Truncated (N)-Methanocarba Nucleosides as Partial Agonists at Mouse and Human A3 Adenosine Receptors: Affinity Enhancement by N6-(2-Phenylethyl) Substitution” (J Med Chem, 2020).
Activity calls are given as the source filed them. The calls are words filed in the database; no cut-off is given here.

How the values were obtained:
[1] = target: T1, Adenosine receptor A1 (Homo sapiens) (UniProt P30542); experiment: Displacement of [3H]R-PIA from recombinant human A1AR expressed in HEK293 cell membranes at 10 uM measured after 60 mins by liquid scintillation counting method relative to control
T1 sequence (whole entry): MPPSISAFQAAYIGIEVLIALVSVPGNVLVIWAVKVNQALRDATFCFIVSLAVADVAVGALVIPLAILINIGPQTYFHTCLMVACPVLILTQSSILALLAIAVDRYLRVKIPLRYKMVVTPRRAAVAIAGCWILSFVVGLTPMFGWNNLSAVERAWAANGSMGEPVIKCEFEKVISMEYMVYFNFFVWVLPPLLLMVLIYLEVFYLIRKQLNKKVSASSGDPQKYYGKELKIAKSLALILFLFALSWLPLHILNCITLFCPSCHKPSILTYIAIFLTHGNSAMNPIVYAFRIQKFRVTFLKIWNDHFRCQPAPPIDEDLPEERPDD

[2] = target: T2, Adenosine receptor A1 (Mus musculus, UniProt Q60612); experiment: Displacement of [3H]R-PIA from recombinant mouse A1AR expressed in HEK293 cell membranes measured after 60 mins by liquid scintillation counting method
T2 sequence (Q60612 whole entry): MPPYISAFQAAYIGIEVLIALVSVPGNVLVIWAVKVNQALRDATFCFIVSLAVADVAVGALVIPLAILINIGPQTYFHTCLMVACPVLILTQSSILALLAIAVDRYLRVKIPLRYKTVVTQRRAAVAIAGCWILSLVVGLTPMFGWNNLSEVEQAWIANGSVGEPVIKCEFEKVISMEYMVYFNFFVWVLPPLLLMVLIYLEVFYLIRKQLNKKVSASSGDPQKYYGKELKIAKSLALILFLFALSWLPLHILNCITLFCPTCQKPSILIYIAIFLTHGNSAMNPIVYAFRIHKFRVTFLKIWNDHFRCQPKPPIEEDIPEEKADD

[3] = target: Adenosine receptor A2a (Homo sapiens, UniProt P29274); experiment: Displacement of [3H]CGS21680 from recombinant human A2AAR expressed in HEK293 cell membranes at 10 uM measured after 60 mins by liquid scintillation counting method relative to control
Chain of Adenosine receptor A2a (P29274 whole entry): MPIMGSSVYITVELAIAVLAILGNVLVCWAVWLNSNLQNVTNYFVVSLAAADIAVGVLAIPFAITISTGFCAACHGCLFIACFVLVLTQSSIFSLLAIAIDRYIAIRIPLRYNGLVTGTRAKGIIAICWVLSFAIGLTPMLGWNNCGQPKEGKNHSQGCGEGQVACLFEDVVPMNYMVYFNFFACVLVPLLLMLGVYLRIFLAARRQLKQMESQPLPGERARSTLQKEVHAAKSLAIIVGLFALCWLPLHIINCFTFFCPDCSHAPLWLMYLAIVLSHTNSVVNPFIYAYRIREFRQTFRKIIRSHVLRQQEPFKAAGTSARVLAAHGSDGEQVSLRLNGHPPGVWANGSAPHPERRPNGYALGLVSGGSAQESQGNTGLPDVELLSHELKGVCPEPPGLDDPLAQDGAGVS

[4] = target: T3, Adenosine receptor A3 (Mus musculus) (UniProt Q61618); experiment: Partial agonist activity at recombinant mouse A3AR expressed in HEK293 cell membranes assessed as stimulation of [35S]GTPgammaS binding measured after 2 hrs in presence of A2BAR blocker PSB-603 by liquid scintillation counting analysis relative to adenosine-5'-Nethyluronamide; type: functional
T3 sequence (whole entry): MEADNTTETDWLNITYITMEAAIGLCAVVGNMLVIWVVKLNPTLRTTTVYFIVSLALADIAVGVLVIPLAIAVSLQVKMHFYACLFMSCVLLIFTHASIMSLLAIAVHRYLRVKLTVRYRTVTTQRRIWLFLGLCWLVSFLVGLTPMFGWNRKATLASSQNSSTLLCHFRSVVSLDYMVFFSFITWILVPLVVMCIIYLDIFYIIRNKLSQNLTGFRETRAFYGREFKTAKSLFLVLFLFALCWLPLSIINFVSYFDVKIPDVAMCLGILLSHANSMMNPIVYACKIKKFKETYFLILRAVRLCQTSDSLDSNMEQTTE

[5] = target: T4, Adenosine receptor A3 (Homo sapiens) (UniProt P0DMS8); experiment: Partial agonist activity at recombinant human A3AR expressed in HEK293 cells assessed as inhibition of forskolin-stimulated cAMP accumulation by measuring residual cAMP level measured after 30 mins in presence of A2BAR blocker PSB-603 by Glo-sensor assay relative to control; type: functional, cell-based
T4 sequence (whole entry): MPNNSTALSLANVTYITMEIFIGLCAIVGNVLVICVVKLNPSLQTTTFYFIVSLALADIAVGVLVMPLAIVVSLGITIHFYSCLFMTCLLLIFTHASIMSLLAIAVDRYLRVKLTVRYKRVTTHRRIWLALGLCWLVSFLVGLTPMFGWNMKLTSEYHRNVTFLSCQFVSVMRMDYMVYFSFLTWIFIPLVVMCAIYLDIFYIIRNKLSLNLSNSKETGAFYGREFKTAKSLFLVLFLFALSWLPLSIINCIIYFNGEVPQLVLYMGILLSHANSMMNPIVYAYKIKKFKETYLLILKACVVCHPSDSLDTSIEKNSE

[6] = target: T4, Adenosine receptor A3 (Homo sapiens); experiment: Partial agonist activity at recombinant human A3AR expressed in HEK293 cells assessed as inhibition of forskolin-stimulated cAMP accumulation at 10 uM measured after 30 mins in presence of A2BAR blocker PSB-603 by Glo-sensor assay relative to Cl-IB-MECA; type: functional, cell-based
[7] = target: Sigma non-opioid intracellular receptor 1 (Homo sapiens, UniProt Q99720); experiment: Displacement of [3H]-Pentazocine from sigma 1 receptor (unknown origin) measured after 90 mins by microbeta counting analysis
Chain of Sigma non-opioid intracellular receptor 1 (Q99720 whole entry): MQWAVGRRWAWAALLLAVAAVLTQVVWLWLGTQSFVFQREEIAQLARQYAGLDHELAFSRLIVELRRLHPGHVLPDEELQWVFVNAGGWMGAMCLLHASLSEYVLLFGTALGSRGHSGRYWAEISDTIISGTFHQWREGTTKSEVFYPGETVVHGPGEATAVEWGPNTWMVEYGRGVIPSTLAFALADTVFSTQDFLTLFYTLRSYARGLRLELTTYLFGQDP

[8] = target: Sigma intracellular receptor 2 (Homo sapiens, UniProt Q5BJF2); experiment: Displacement of [3H]-DTG from sigma 2 receptor (unknown origin) measured after 90 mins by microbeta counting analysis
Chain of Sigma intracellular receptor 2 (Q5BJF2 whole entry): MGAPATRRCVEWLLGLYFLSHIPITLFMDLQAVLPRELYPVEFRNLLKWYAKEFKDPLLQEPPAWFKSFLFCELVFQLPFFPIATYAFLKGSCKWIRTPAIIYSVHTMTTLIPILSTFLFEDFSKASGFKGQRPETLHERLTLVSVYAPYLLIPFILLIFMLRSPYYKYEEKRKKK

[9] = target: Translocator protein (Homo sapiens, UniProt P30536); experiment: Inhibition of TSPO (unknown origin)
Chain of Translocator protein (P30536 whole entry): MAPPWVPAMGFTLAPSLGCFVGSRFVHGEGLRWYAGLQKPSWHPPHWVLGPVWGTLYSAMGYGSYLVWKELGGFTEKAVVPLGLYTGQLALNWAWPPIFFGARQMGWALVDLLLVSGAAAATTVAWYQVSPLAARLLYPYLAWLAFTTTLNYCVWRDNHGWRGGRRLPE

[10] = target: T5, Cytochrome P450 1A2 (Homo sapiens, UniProt P05177); experiment: Inhibition of CYP1A2 (unknown origin)
T5 sequence (P05177 whole entry): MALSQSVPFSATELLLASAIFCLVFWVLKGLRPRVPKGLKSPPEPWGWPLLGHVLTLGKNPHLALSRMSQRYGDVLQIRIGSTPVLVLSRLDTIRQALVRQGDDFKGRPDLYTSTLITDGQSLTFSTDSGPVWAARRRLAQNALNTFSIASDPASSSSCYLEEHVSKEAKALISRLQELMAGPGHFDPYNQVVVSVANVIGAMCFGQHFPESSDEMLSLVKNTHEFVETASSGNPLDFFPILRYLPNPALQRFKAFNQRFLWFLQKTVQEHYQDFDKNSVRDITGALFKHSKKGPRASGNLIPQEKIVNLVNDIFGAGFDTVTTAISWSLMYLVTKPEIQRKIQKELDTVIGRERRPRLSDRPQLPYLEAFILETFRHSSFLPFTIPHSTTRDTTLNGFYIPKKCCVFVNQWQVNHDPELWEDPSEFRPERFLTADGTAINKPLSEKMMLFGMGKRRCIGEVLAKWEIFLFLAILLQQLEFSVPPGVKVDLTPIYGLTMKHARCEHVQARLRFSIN

[11] = target: Cytochrome P450 2C9 (Homo sapiens, UniProt P11712); experiment: Inhibition of CYP2C9 (unknown origin) using tolbutamide as substrate
Chain of Cytochrome P450 2C9 (P11712 whole entry): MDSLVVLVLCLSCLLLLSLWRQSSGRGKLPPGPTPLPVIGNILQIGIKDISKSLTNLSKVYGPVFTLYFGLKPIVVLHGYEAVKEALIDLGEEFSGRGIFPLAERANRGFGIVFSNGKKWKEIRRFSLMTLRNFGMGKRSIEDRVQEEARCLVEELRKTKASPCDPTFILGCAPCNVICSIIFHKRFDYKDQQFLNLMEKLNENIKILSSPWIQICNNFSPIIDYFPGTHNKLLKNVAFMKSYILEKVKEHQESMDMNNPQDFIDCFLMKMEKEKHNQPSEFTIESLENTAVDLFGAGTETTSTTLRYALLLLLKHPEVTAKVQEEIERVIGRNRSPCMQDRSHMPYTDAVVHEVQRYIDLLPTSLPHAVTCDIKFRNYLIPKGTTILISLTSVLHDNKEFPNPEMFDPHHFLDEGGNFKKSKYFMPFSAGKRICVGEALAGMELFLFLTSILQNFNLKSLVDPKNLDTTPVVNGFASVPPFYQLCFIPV

[12] = target: Cytochrome P450 2C19 (Homo sapiens, UniProt P33261); experiment: Inhibition of CYP2C19 (unknown origin)
Chain of Cytochrome P450 2C19 (P33261 whole entry): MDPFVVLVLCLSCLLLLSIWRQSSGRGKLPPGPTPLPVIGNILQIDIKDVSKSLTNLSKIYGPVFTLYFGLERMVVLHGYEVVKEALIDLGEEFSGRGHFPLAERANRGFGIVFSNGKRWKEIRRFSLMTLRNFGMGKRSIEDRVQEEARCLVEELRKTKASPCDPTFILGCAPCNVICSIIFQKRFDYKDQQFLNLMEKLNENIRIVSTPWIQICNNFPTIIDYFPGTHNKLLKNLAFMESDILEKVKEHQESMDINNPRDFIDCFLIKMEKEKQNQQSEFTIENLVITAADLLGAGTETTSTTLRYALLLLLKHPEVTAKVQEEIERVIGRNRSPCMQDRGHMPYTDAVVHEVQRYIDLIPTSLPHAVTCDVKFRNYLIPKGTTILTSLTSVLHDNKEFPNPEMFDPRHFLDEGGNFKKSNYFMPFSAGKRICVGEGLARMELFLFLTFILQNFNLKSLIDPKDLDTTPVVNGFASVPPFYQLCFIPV

[13] = target: Cytochrome P450 2D6 (Homo sapiens, UniProt P10635); experiment: Inhibition of CYP2D6 (unknown origin) using dextromethorphan as substrate
Chain of Cytochrome P450 2D6 (P10635 whole entry): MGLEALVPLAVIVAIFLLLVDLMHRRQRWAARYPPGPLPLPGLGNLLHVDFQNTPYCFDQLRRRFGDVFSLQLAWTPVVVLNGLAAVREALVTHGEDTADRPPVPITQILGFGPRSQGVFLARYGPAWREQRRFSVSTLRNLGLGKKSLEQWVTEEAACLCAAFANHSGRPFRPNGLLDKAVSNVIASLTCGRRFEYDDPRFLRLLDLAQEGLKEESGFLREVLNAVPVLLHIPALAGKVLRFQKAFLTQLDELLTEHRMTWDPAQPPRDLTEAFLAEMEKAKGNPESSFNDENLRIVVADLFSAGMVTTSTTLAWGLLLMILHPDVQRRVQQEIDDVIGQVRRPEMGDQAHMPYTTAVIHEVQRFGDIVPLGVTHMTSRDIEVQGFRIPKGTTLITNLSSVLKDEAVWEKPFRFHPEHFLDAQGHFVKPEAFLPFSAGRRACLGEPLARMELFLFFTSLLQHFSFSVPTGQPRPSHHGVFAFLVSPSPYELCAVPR

[14] = target: Cytochrome P450 3A4 (Homo sapiens, UniProt P08684); experiment: Inhibition of CYP3A4 (unknown origin) using midazolam as substrate
Chain of Cytochrome P450 3A4 (P08684 whole entry): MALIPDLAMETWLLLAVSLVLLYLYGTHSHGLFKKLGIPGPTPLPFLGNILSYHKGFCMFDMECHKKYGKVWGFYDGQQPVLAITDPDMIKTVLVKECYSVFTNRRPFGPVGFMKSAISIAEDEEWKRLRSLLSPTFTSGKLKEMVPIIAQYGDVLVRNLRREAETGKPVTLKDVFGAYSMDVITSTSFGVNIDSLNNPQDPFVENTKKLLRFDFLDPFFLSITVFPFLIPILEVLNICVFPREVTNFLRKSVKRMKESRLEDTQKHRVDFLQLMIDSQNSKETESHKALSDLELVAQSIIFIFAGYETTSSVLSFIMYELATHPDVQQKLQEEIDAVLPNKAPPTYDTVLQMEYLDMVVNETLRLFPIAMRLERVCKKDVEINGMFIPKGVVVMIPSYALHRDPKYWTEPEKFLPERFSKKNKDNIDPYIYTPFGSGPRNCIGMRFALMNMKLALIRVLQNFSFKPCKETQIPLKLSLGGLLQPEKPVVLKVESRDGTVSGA

[15] = Half life in Wistar rat at 3 mg/kg, po; type: ADME, organism-based; details: in vivo
[16] = Half life in Wistar rat at 10 mg/kg, po; type: ADME, organism-based; details: in vivo
[17] = tested on: Mus musculus; experiment: In vivo agonist activity at A3AR in C57BL/6J mouse assessed as reduction in core body temperature at 10 mg/kg, ip measured up to 2 hrs by telemetric method; type: functional, organism-based
Outline: (§1)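 Male C57BL/6J wild-type mice, plus A3AR-knockout (ADORA3−/−) mice at 10 mg/kg, given test agent or vehicle i.p. Core body temperature (Tb) was followed over time. N=4 to 12 per group. Groups were compared by two-tailed t-test, paired or unpaired as appropriate.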

[18] = tested on: Mus musculus; experiment: Induction of hypothermia in A3AR knock out C57BL/6J mouse at 10 mg/kg, ip measured up to 2 hrs by telemetric method; type: functional, organism-based; outline: as §1
[19] = tested on: Mus musculus; experiment: In vivo agonist activity at A3AR in C57BL/6J mouse assessed as reduction in core body temperature at 3 mg/kg, ip measured up to 2 hrs by telemetric method; type: functional, organism-based; outline: as §1
[20] = tested on: Mus musculus; experiment: In vivo antagonist activity at A3AR in C57BL/6J mouse assessed as inhibition of MRS5698-induced hypothermia at 3 to 10 mg/kg, ip pretreated for 15 mins followed by MRS5698 addition and measured up to 2 hrs by telemetric method; type: functional, organism-based
[21] = in vivo; details: Wistar, rat, po, 3 mg/kg
[22] = in vivo; details: Wistar, rat, po, 10 mg/kg

Compound: COc1cc(CCNc2nc(C#Cc3ccccc3)nc3c2ncn3[C@H]2[C@H](O)[C@H](O)[C@@H]3C[C@@H]32)ccc1O
- inhibition [1]: 33%
- Ki [2]: 590 nM
- inhibition [3]: 39%
- Emax [4]: 16%
- Emax [5]: 75.5%
- Emax [6]: 31%
- Ki [7]: 3570 nM
- Ki [8]: 1980 nM
- Ki [9]: 2220 nM
- IC50 [10]: 2890 nM
- IC50 [11]: 14400 nM
- IC50 [12]: > 30000 nM
- IC50 [13]: > 30000 nM
- IC50 [14]: 2230 nM
- half-life [15]: 27.4 min
- half-life [16]: 29.4 min
- Activity [17]: Active
- Activity [18]: inactive
- Activity [19]: Active
- inhibition [20]: inactive
- bioavailability [21]: 1.5%
- bioavailability [22]: 3.5%
